Hits are enriched below; roughly 12% of the tested compounds scored in any of these assays.
PKD1 kinase inh: inhibitors of human PKD1 kinase | PKD1 kinase fluorescence polarization assay | Q15139 | inhibition, % (test concentration not listed) | hit rate 0.056% among 200,000
Wee1 stabilizer: inhibitors of human Wee1 degradation; P30291; AID 1321; HeLa Luc-Wee1K328M stability, luciferase luminescence; 100% = proteasome inhibitor MG132 effect; hit rate 1.2% among 220,000; reporter increase, % at 5 µM;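 active = activation above the mean of all tested compounds plus 3 SD, set per screening run, cut at about 8.8% in these data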;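 note: cells exposed to compound for 20 h before luminescence read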
Rad51 HR inh: blocks human Rad51 in homologous recombination; Q06609; hRad51 DNA strand exchange, fluorescence dequenching; inhibition, % at 10 µM; hit rate 0.085% among 200,000;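 active = inhibition above 40% at the single screening dose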
Target sequence (Q06609 whole entry, looked up): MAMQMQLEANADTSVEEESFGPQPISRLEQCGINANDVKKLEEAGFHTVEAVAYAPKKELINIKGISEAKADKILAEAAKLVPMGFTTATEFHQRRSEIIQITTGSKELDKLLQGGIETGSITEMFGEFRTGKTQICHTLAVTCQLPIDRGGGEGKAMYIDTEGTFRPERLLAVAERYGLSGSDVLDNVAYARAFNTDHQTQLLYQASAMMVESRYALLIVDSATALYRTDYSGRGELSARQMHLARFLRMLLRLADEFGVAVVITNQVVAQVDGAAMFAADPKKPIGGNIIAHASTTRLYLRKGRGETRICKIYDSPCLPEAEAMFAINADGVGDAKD
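System: human Rad51 nucleoprotein filaments preassembled on unlabelled ssDNA. Reagent: labelled 47-mer dsDNA for strand exchange. Schedule: 30-min compound preincubation and 15-min exchange, both room temperature. Measured by: FRET fluorescence dequenching, excitation 485 nm, emission 520 nm. Read-out: Fluorescence-based percent inhibition, control- and blank-normalised. Benchmarks: plate controls and plate blanks.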
Arbovirus anti: arbovirus infection inhibition. AID 1251. inhibition, % at 10 µM. arbovirus infection cell-based antiviral screen. hit rate 0.37% among 200,000; in the data active = inhibition above about 30%
L major viab: inhibitors of Leishmania major promastigote growth. inhibition, % at 10 µM. AID 1063. Leishmania major promastigotes, resazurin fluorescence viability. hit rate 9% among 200,000;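 note: promastigotes grown with compound for 44 hours at 28 °C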
CHOP inhibitor: CHOP inhibition in unfolded protein response; hit rate 3.8% among 220,000; CHO-K1 CHOP-promoter luciferase, tunicamycin-induced, 15-18 h; AID 2732; inhibition, % at 10 µM;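 active = compounds that reduced the stress-induced luciferase reporter signal by more than about 70% of percent inhibition, limit read from the data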
A number is an active result; n = inactive; x = no result shown. Cut-off read from the data, not from the text of the source, unless noted: active = inhibition above about 50%; inactive = the rest.

SMILES | PKD1 kinase inh | Wee1 stabilizer | Rad51 HR inh | Arbovirus anti | L major viab | CHOP inhibitor
C(=C\c1ccccc1)/CN1CCN(Cc2ccc3c(c2)OCCO3)CC1 | n | n | n | n | 92 | n
Cc1cc(C(=O)CSc2cccc[n+]2[O-])c(C)n1-c1ccccc1 | n | n | n | n | n | n
Cc1cc(Cl)c(OCCOCCN2CCCC(C)C2)c(Br)c1 (stereo not drawn) | n | n | x | n | 99 | n
Cc1cc(Cl)c(OCCCn2cncn2)c(Br)c1 | n | n | n | n | n | n
CCOC(=O)c1c(/N=C/N(C)C)sc(/C=N/Nc2ccccc2)c1-c1ccccc1 | n | n | n | n | 95 | 82
CC1CCc2nc(NC(=O)C3CCCO3)sc2C1 (stereo not drawn) | n | 9.7 | n | n | n | n
COc1ccc(/C=N/NC(=O)Cc2csc(Nc3cccc(C(F)(F)F)c3)n2)cc1C | n | n | n | n | n | 81
O=c1[nH]c(CN2CCN(c3ccccc3O)CC2)nc2scc(-c3ccccc3Cl)c12 | x | n | n | x | x | n
N#Cc1c(C(F)(F)F)cc(-c2ccccc2)nc1SCC(=O)Nc1sc2c(c1C#N)CCC2 | n | n | n | n | n | 73.7
O=C(NC(Cc1ccccc1)C(=O)NC(Cc1ccccc1)C(=O)O)c1ccccc1 (stereo not drawn) | n | n | n | n | 57 | n
Cc1ccc(NC(=O)C[n+]2cc(-c3ccc(C)cc3)n3c2CCC3)cc1 | x | n | n | x | x | n
COc1ccccc1N(CC(=O)N/N=C/c1c(O)ccc2ccccc12)S(C)(=O)=O | n | n | n | n | 99 | n
COc1ccc(C2NC(=S)NC3=C2CCc2cc(OC)ccc23)cc1 (stereo not drawn) | n | n | n | n | 62.5 | n
O=C(Nc1ccc(N2CCCC2)cc1)C(Cl)c1ccccc1 (stereo not drawn) | n | n | n | n | 99 | 78
CN(C)CCOc1cccc(Cl)c1 | n | n | n | n | n | n
CC1CN(C(=O)CCc2ccccc2)C(C)CN1C(=O)CCc1ccccc1 (stereo not drawn) | n | n | n | n | n | n
CCN(CC)CCNC(=S)Nc1ccc2nc(N3CCCC3)cc(C)c2c1 | n | n | n | n | 86.1 | n
Cc1cc(SCC(=O)N/N=C/c2ccc(O)c(O)c2)c(C)cc1Br | n | n | n | n | 72 | n
COc1cc2c3c(c1)C(C)=CC(C)(C)N3C(=O)C2=O | n | n | n | n | 56.1 | n
Cc1cc(-n2cccn2)ccc1CN1CCN(C2CCCC2)C(CCO)C1 (stereo not drawn) | n | n | x | n | 64 | n
Cc1ccc(N2C(=O)C3C(C2=O)C(C(=O)c2ccc(Cl)cc2)N2CCCC32)cc1 (stereo not drawn) | n | n | n | n | 94.3 | n
N=c1n(Cc2ccccc2)c2ccccc2n1Cc1ccccc1 | n | n | x | n | 98.8 | n
O=C(COc1cccc2ccccc12)NNC(=O)CSCCO | n | n | n | n | 57.4 | n
CC(=O)Nc1nn(C)c2nc(C)cc(C)c12 | n | n | n | n | n | n
CCCCNC(=S)N(C)/N=C/c1sc(N2CCCCC2)nc1-c1cccs1 | n | n | n | n | 96 | n
SMILES | PKD1 kinase inh | Wee1 stabilizer | Rad51 HR inh | Arbovirus anti | L major viab | CHOP inhibitor
Cc1cc(C(=O)CN2CC(C)OC(C)C2)c(C)n1-c1ccccc1 (stereo not drawn) | n | n | n | n | n | n
O=C(COc1cc(O)c2c(=O)c3ccccc3oc2c1)OCc1ccccc1 | x | n | n | x | x | n
OCCC1CN(Cc2c(F)cccc2Cl)CCN1C1CCCC1 (stereo not drawn) | n | n | n | n | n | n
COc1ccc(Nc2nc3ccccc3c(=O)[nH]2)cc1 | x | n | n | x | x | n
COc1cccc(-c2nnc(NC(C)=O)o2)c1 | x | x | n | n | x | n
CCCCC(=O)NC(=O)NC(c1ccccc1)c1ccccc1 | x | n | n | x | x | n
COc1ccc(-c2cc(=O)c3cc(OC)ccc3o2)cc1 | n | n | n | n | n | 78.2
Nc1c(-c2ccccc2)c(CSc2nc3ccccc3[nH]2)nn1-c1cccc(Cl)c1 | n | n | n | 34 | 98 | n
CC(Oc1cccc(Cl)c1)C(=O)Nc1ccc([N+](=O)[O-])cn1 (stereo not drawn) | n | n | n | n | 61.3 | n
COc1ccc(NC(=O)C2C3CC/C=C\CCC32)cc1 (stereo not drawn) | x | n | n | x | x | n
S=c1[nH]nc(-c2ccncc2)n1/N=C/c1cn(-c2ccccc2)nc1-c1ccc(Cl)cc1 | x | n | n | x | x | 91
CCCCCSc1nc2c(cnn2-c2ccccc2)c(=O)[nH]1 | n | n | n | n | n | 71
Cc1nn(-c2ccccn2)c2nc(-c3cccs3)cc(C(=O)N3CCOCC3)c12 | n | n | n | n | 84 | n
O=C(CCl)N1N=C(c2cccs2)CC1c1ccco1 (stereo not drawn) | n | n | n | n | 96 | 106
O=C(Cn1cnc2cc([N+](=O)[O-])ccc2c1=O)Nc1cccc2ccccc12 | x | n | n | x | x | n
O=CNCCCc1nc2ccccc2n1Cc1cccc2ccccc12 | n | n | n | n | 93 | n
CCOc1ncccc1C(=O)OCC(=O)N(CC)c1ccccc1 | n | n | n | n | n | n
CC/C(=N/O)c1cnnc(SC)n1 | n | n | n | n | n | n
O=C(NCC(c1ccco1)N1CCN(c2ccccc2F)CC1)OCc1ccccc1 (stereo not drawn) | n | n | n | n | n | n
CCC(C)(C)NC(=O)c1cc(S(=O)(=O)N2CCCCC2)ccc1N1CCOCC1 | n | n | n | n | n | n
C/C(=N\Nc1nc(N2CCCCC2)nc(N2CCOCC2)n1)c1cccs1 | n | n | n | n | n | n
Cc1ccc(-c2csc(NC(=S)NC(=O)c3ccco3)n2)cc1 | n | n | n | n | n | n
Cc1cc(C)nc(S/C=C/C(=O)c2ccccc2F)n1 | x | n | n | x | x | 85
COC(=O)c1ccc(NC(=O)C(=O)N2CCN(C(=S)NCCc3ccccc3)CC2)cc1 | n | n | n | n | 72 | n
O=C(Nc1nc2ccccc2c(=O)s1)c1ccco1 | x | 10 | n | x | x | n
O=c1ncn(-c2ccccc2F)c2ncccc12 | n | n | n | n | n | n
CC(C)C1CC(CCN2CCCCC2)(c2ccccc2)CCO1 (stereo not drawn) | n | n | n | n | n | n
COc1ccc(-c2cc(C(=O)O)c3c(C)nn(-c4ccccn4)c3n2)cc1 | n | n | n | n | n | n
Cc1nc(SCC(=O)NC(C)c2ccccc2)c2oc3ccccc3c2n1 (stereo not drawn) | n | n | n | n | n | n

Screening data as filed in PubChem BioAssay.
